# Active and inactive are the calls of the source. The rule behind the calls is not given here.
# Key:
# [1] = tested on: Staphylococcus aureus; assay: Antibacterial activity against Staphylococcus aureus ATCC 6538 after overnight incubation by microbroth dilution method; format: functional
# How it was run: (§1)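 Strains grown on nutrient agar, 37°C, 24 h. Inoculum from colony in nutrient broth, 24 h at 37°C, adjusted to McFarland 0.5, about 5 × 10^4 CFU/ml per well. DMSO stocks (4 mg/mL) serially diluted in nutrient broth to final 256 to 0.16 µg/mL. Incubated overnight at 37°C. MIC90 is the lowest concentration inhibiting growth. DMSO 1% final as negative control. Run in triplicate.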
# [2] = tested on: Escherichia coli; assay: Antibacterial activity against Escherichia coli ATCC 25922 after overnight incubation by microbroth dilution method; format: functional; how it was run: as §1
# [3] = tested on: Bacillus spizizenii; assay: Antibacterial activity against Bacillus subtilis ATCC 6633 after overnight incubation by microbroth dilution method; format: functional; how it was run: as §1
# [4] = tested on: Pseudomonas aeruginosa; assay: Antibacterial activity against Pseudomonas aeruginosa ATCC 15442 after overnight incubation by microbroth dilution method; format: functional; how it was run: as §1
# [5] = Inhibition of Bacillus pasteurii urease using urea as substrate measured after 20 mins by phenol reagent based assay; design: species or system Sporosarcina pasteurii
# How it was run: (§2)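 Indophenol method. Enzyme incubated with compound in buffer containing 100 mM urea at 30 °C for 20 min. Phenol reagent (1% w/v phenol, 0.005% w/v sodium nitroprusside) then alkali reagent (0.5% w/v NaOH, 0.1% v/v […]) added. Absorbance read at 630 nm as change per min. Thiourea was the reference inhibitor.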
# [6] = tested on: Salmonella typhimurium; assay: Antibacterial activity against Salmonella typhimurium ATCC 14028 after overnight incubation by microbroth dilution method; format: functional, Salmonella enterica subsp. enterica serovar Typhimurium; conditions: Salmonella enterica
# [7] = tested on: Salmonella typhimurium; conditions: Salmonella enterica subsp. enterica serovar Typhimurium; ATCC 14028
# [8] = tested on: Sporosarcina pasteurii; assay: Inhibition of Bacillus pasteurii urease using urea as substrate measured after 20 mins by phenol reagent based assay relative to control; how it was run: as §2
SMILES,MIC90 [1],MIC90 [2],MIC90 [3],MIC90 [4],IC50 [5],MIC90 [6],MIC90 [7],inhibition [8]
COc1cc(Cc2cnc(N)nc2N)cc(OC)c1OC [TRIMETHOPRIM],22.7 µM,55.1 µM,–,–,–,–,–,–
COc1nc(OCCn2c([N+](=O)[O-])cnc2C)nc(OC(=O)C(N)C(C)C)n1 (configuration not stated),81 µM,67.3 µM,81 µM,54 µM,19.5 µM,81 µM,–,–
NNC(=O)c1ccncc1,inactive,inactive,inactive,inactive,–,–,inactive,–
COc1nc(NNC(=O)c2ccncc2)nc(OC(=O)C(N)Cc2c[nH]c3ccccc23)n1 (configuration not stated),47.5 µM,36 µM,71 µM,60 µM,37.3 µM,36 µM,–,–
Cc1ncc([N+](=O)[O-])n1CCOC(=O)C(N)Cc1c[nH]c2ccccc12 (configuration not stated),179 µM,74.4 µM,239 µM,119 µM,13.6 µM,89.5 µM,–,–
NC(Cc1c[nH]c2ccccc12)C(=O)NNC(=O)c1ccncc1 (configuration not stated),98.9 µM,528 µM,98.9 µM,660 µM,37 µM,792 µM,–,–
NC(Cc1ccccc1)C(=O)NNC(=O)c1ccncc1 (configuration not stated),inactive,inactive,inactive,inactive,21.1 µM,–,inactive,–
COc1cc(Cc2cnc(N)nc2NC(=O)C(N)Cc2c[nH]c3ccccc23)cc(OC)c1OC (configuration not stated),134 µM,67.1 µM,224 µM,67.1 µM,35.1 µM,55.8 µM,–,–
COc1nc(Nc2nc(N)ncc2Cc2cc(OC)c(OC)c(OC)c2)nc(OC(=O)C(N)Cc2ccccc2)n1 (configuration not stated),303 µM,47.3 µM,228 µM,28.4 µM,13.8 µM,56.8 µM,–,–
COc1nc(OCCn2c([N+](=O)[O-])cnc2C)nc(OC(=O)C(N)Cc2c[nH]c3ccccc23)n1 (configuration not stated),16.5 µM,2 µM,13 µM,4 µM,16.3 µM,6.8 µM,–,–
COc1cc(Cc2cnc(N)nc2NC(=O)C(N)C(C)C)cc(OC)c1OC (configuration not stated),82.2 µM,164 µM,68.3 µM,137 µM,52.4 µM,219 µM,–,–
COc1nc(NNC(=O)c2ccncc2)nc(OC(=O)C(N)Cc2ccccc2)n1 (configuration not stated),104 µM,52 µM,156 µM,65 µM,31 µM,78 µM,–,–
COc1nc(OC(=O)C(N)Cc2ccccc2)nc(Oc2c(OC)cc(Cc3cnc(N)nc3N)cc2OC)n1 (configuration not stated),12 µM,3.6 µM,19.3 µM,6 µM,8.33 µM,7.3 µM,–,–
O=C(O)c1cn(C2CC2)c2cc(N3CCNCC3)c(F)cc2c1=O [CIPROFLOXACIN],30.2 µM,30.2 µM,30.2 µM,30.2 µM,–,–,–,–
Cc1ncc([N+](=O)[O-])n1CCOC(=O)C(N)C(C)C (configuration not stated),118 µM,473 µM,158 µM,474 µM,29.5 µM,632 µM,–,–
Cc1ncc([N+](=O)[O-])n1CCOC(=O)C(N)Cc1ccccc1 (configuration not stated),50.3 µM,201 µM,83.6 µM,268 µM,27.4 µM,201 µM,–,–
CC(C)C(N)C(=O)NNC(=O)c1ccncc1 (configuration not stated),inactive,inactive,inactive,inactive,48.6 µM,–,inactive,–
COc1nc(OC(=O)C(N)Cc2c[nH]c3ccccc23)nc(Oc2c(OC)cc(Cc3cnc(N)nc3N)cc2OC)n1 (configuration not stated),3.4 µM,1.1 µM,6.8 µM,1.4 µM,11.5 µM,2.3 µM,–,–
NC(N)=S [THIOUREA],–,–,–,–,21 µM,–,–,–
CC[C@H]1OC(=O)[C@H](C)[C@@H](O[C@H]2C[C@@](C)(OC)[C@@H](O)[C@H](C)O2)[C@H](C)[C@@H](O[C@@H]2O[C@H](C)C[C@H](N(C)C)[C@H]2O)[C@](C)(O)C[C@@H](C)/C(=N\OCOCCOC)[C@H](C)[C@@H](O)[C@]1(C)O [ROXITHROMYCIN],0.6 µM,0.6 µM,0.6 µM,0.3 µM,–,–,–,–
COc1nc(Nc2nc(N)ncc2Cc2cc(OC)c(OC)c(OC)c2)nc(OC(=O)C(N)Cc2c[nH]c3ccccc23)n1 (configuration not stated),213 µM,53.2 µM,213 µM,53.2 µM,12 µM,53.2 µM,–,–
COc1nc(OC(=O)C(N)C(C)C)nc(Oc2c(OC)cc(Cc3cnc(N)nc3N)cc2OC)n1 (configuration not stated),10.6 µM,6.6 µM,7.9 µM,6.6 µM,6.23 µM,15.9 µM,–,–
COc1cc(Cc2cnc(N)nc2NC(=O)C(N)Cc2ccccc2)cc(OC)c1OC (configuration not stated),244 µM,73.1 µM,244 µM,73.1 µM,31.3 µM,97.4 µM,–,–
COc1nc(Nc2nc(N)ncc2Cc2cc(OC)c(OC)c(OC)c2)nc(OC(=O)C(N)C(C)C)n1 (configuration not stated),166 µM,62.2 µM,124 µM,51.7 µM,19.3 µM,82.8 µM,–,–
COc1nc(NNC(=O)c2ccncc2)nc(OC(=O)C(N)C(C)C)n1 (configuration not stated),118 µM,59 µM,177 µM,74 µM,29.3 µM,74 µM,–,–
Cc1ncc([N+](=O)[O-])n1CCO,inactive,inactive,inactive,inactive,–,–,–,13%
COc1nc(OCCn2c([N+](=O)[O-])cnc2C)nc(OC(=O)C(N)Cc2ccccc2)n1 (configuration not stated),24 µM,7.4 µM,18 µM,9 µM,11.4 µM,18 µM,–,–

# Reference: ChEMBL document CHEMBL4251638, “Amino acid conjugated antimicrobial drugs: Synthesis, lipophilicity- activity relationship, antibacterial and urease inhibition activity” (Eur J Med Chem, 2018)
